Measurements as given in paper PMC9136973 (ACS Central Science, 2022).
Values after ≈ are worked out from the molar mass of the structure shown. Each block holds one compound with its values, some of them ahead of it.

Key:
Hsp70, Hsp40, and Hsp27 = assay: Immunoblot of heat shock response proteins in K562 cells; assay type: cell-based, human; settings: 48 h, cytotoxic concentration
MOLT-4 cells = assay: Xenotransplantation in zebrafish embryos; assay type: in vivo; settings: 500 nM, 48 h
Outline: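 Wild-type TE zebrafish embryos at 32 hpf each received ~1 nL (~200) CFDA SE-labeled MOLT-4 cells into the perivitelline space, then 1 h at 28 °C. Well-engrafted embryos were treated with test compound (500 nM) or DMSO for 48 h at 35 °C, with development monitored. Embryos were dissociated through a 40 μm strainer and labeled cells quantified by flow cytometry. Fold change was taken against the DMSO-group mean.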

[1] = Aqueous thermodynamic solubility; assay type: physicochemical; settings: phosphate-buffered saline, pH 7.4
[2] = target: recombinant Hsp90α CTD protein (Homo sapiens, UniProt P07900); assay: Cell-free thermal shift assay; assay type: binding; settings: 100 µM
recombinant Hsp90α CTD protein, sequence (P07900 563-732): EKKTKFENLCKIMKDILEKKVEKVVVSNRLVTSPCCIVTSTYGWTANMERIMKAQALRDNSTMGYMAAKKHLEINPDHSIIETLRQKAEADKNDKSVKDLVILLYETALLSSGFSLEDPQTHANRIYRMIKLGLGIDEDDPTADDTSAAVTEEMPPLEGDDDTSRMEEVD
Outline: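 Recombinant human Hsp90α CTD (residues 563–732, 5 μM) was mixed with test compound in 1× PBS, pH 7.5, and incubated for 2 h. SYPRO orange (6×) was added and samples were heated with increasing temperature up to 95 °C. Tm was compared with the DMSO vehicle control.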

Compound: CCNC(=O)c1noc(-c2cc(C(C)C)c(O)cc2O)c1-c1ccc(CN2CCOCC2)cc1 [AUY922]
induction of heat shock response (expression of Hsp70, Hsp40, Hsp27) (Hsp70, Hsp40, and Hsp27): led to HSR induction
toxicity on the development of xenotransplanted embryos (MOLT-4 cells): No toxicity
number of transplanted MOLT4 cells vs DMSO-treated group (MOLT-4 cells; flow cytometry): significantly reduced

solubility thermodynamic [1]: 95 µM (≈ 27.9 µg/mL)
Compound: Cc1nccn1CC1CCc2c(c3ccccc3n2C)C1=O (centres unmarked) [Ondansetron]

effect on thermal stability of Hsp90α CTD protein [2]: stabilized
Compound: CO[C@H]1[C@H](OC(=O)c2ccc(C)[nH]2)[C@H](O)[C@@H](Oc2ccc3c(O)c(NC(=O)c4c[nH]c(C(=O)Nc5c(O)c6ccc(O[C@H]7OC(C)(C)[C@@H](OC)[C@H](OC(=O)c8ccc(C)[nH]8)[C@@H]7O)c(C)c6oc5=O)c4C)c(=O)oc3c2C)OC1(C)C [coumermycin A1]
